One series concerns HT-29. In words: Antiproliferative activity against human HT-29 cells after 72 hrs by MTT assay. It is filed as functional, cell-based. An outline of the steps:
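HT29 colon cells grown in RPMI 1640 with 10% FBS, 2 mmol/l glutamine, 1 mmol/l pyruvate and penicillin-streptomycin at 37 °C, 5% CO2. Cells seeded at 4000/well and attached for 24 h. Treated 72 h with 1000 to 0.32 µM (5-fold dilutions), final DMSO <0.1%; DMSO vehicle controls. MTT 0.5 mg/ml for 2 h, solubilized in DMSO, A570 read. Run in quadruplicate.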
A general note: Tetrazolium dyes change colour on reduction, which living cells bring about.

Series [1] can be described thus: Solubility of the compound in RPMI 1640 cell culture medium. The class given is physicochemical.
Another series relates to SK-BR-3. Briefly: Antiproliferative activity against human SKBR3 cells after 72 hrs by MTT assay. It is filed as functional, cell-based. Conditions: SK-BR-3, 72 h.
The subject of another series is NCI-H292. In words: Antiproliferative activity against human NCI-H292 cells after 72 hrs by MTT assay. The class given is functional, cell-based. The settings on record: NCI-H292, 72 h.
The next series concerns NCI-H522. Briefly: Antiproliferative activity against human NCI-H522 cells after 72 hrs by MTT assay. It is filed as functional, cell-based. The settings on record: NCI-H522, 72 h.
A short description of series [2]: Antiproliferative activity against human MDA468 cells after 72 hrs by MTT assay. The class given is functional, cell-based. Conditions: MDA-MB-468, 72 h.
A further series concerns MCF7. In words: Antiproliferative activity against human MCF7 cells after 72 hrs by MTT assay. The class given is functional, cell-based. Conditions: MCF7, 72 h.
The subject of the next series is IMR-90. In words: Cytotoxicity against human IMR90 cells after 72 hrs by MTT assay. It is filed as cell-based. Conditions: IMR-90, 72 h.
Series [3] is filed under the species Bos taurus. In words: Inhibition of bovine tubulin polymerization at 25 uM using microtubule-associated protein rich tubulin measured for 20 mins by spectrophotometry. An outline of the steps:
(§1)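 Bovine brain MAP-rich tubulin at 2 mg/ml in 80 mM PIPES pH 6.9, 2 mM MgCl2, 0.5 mM EGTA, 5% glycerol. Mixed with compound in DMSO or DMSO control at 37 °C. Polymerization started with GTP (2 µl of 1 mM stock) and followed as absorbance at 340 nm over 20 min.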

The species named for series [4] is Bos taurus. In words: Inhibition of bovine tubulin polymerization using microtubule-associated protein rich tubulin measured for 20 mins by spectrophotometry. A digest of the protocol:
as §1

The species named for series [5] is Bos taurus. In words: Inhibition of bovine tubulin polymerization at 8 uM using microtubule-associated protein rich tubulin at 10 mins by spectrophotometry relative to control. An outline of the steps: as §1
The species named for series [6] is Bos taurus. Briefly: Inhibition of bovine tubulin polymerization at 10 uM using microtubule-associated protein rich tubulin at 10 mins by spectrophotometry relative to control. An outline of the steps: as §1
The species named for series [7] is Bos taurus. In words: Induction of bovine tubulin polymerization at 2 uM using microtubule-associated protein rich tubulin measured for 20 mins by spectrophotometry. An outline of the steps:
as §1

Series [8] is filed under the species Bos taurus. Briefly: Induction of bovine tubulin polymerization at 5 uM using microtubule-associated protein rich tubulin measured for 20 mins by spectrophotometry. An outline of the steps:
as §1

[9] abbreviates: Homo sapiens, HT-29, 72 h, read-out: IC50.

Here are results for 39 molecules from ChEMBL document CHEMBL2086341, “COX inhibitors Indomethacin and Sulindac derivatives as antiproliferative agents: synthesis, biological evaluation, and mechanism investigation” (Eur J Med Chem, 2012).

Each structure is given as a SMILES string. Active and inactive are the calls of the source. The calls are words filed in the database; no cut-off is given here.

What is called IC50 is the concentration that gives 50% inhibition. A word on the inhibition: it is how much of the control response was suppressed.

For `COc1ccc2c(c1)c(CC(=O)Nc1ccccc1OC)c(C)n2C(=O)c1ccc(Cl)cc1`, in the series with HT-29 (setting [9]), the IC50 came to 1120 µM.

Regarding `COc1ccc2c(c1)c(CC(=O)NCc1ccc(CNC(=O)Cc3c(C)n(C(=O)c4ccc(Cl)cc4)c4ccc(OC)cc34)cc1)c(C)n2C(=O)c1ccc(Cl)cc1`, the concentration for half-maximal inhibition (IC50) entry in the series with HT-29 (ht-29) was “ND(Insoluble)”. For the same molecule, the solubility entry in [1] was “Insoluble”. Consider `CCCCNC(=O)CC1=C(C)/C(=C/c2ccc([S+](C)[O-])cc2)c2ccc(F)cc21` (stereo not drawn), for which the IC50 in the series with HT-29 (setting [9]) came out at 124 µM.

For the molecule `COc1ccc2c(c1)c(CC(=O)NCCN1CCCC1)c(C)n2C(=O)c1cc(OC)c(OC)c(OC)c1`, in the series on HT-29 (setting [9]), the IC50 was found to be 34 µM. Consider `CC1=C(CC(=O)NCCN(C)C)c2cc(F)ccc2/C1=C\c1ccc2ccccc2c1`, for which the half-maximal inhibitory concentration (IC50) in the series with HT-29 (setting [9]) came out at 271 µM. Consider `COc1ccc(C(=O)n2c(C)c(CC(=O)NCCN(C)C)c3cc(OC)ccc32)cc1`, for which the IC50 in the series with HT-29 (setting [9]) is 17.8 µM. Still for that read-out and setting: the result for `CC1=C(CC(=O)NCCCN(C)C)c2cc(F)ccc2/C1=C\c1ccc([S+](C)[O-])cc1` (stereo not drawn) reads 465 µM; that for `COc1ccc2c(c1)c(CC(=O)NCCN1CCCC1)c(C)n2C(=O)c1ccc(Cl)cc1`, 38 µM. On to `CCCCCC(C)NC(=O)CC1=C(C)/C(=C/c2ccc([S+](C)[O-])cc2)c2ccc(F)cc21` (stereo not drawn), for which, in the series on HT-29 (setting [9]), the IC50 was 2140 µM. The same measure, in the same setting: the same measure for `COc1cc(/C=C2/C(C)=C(CC(=O)NCCN(C)C)c3cc(F)ccc32)cc(OC)c1OC`: 140 µM. Consider `COc1ccc2c(c1)c(CC(=O)NCCN(C)C)c(C)n2C(=O)c1cc(OC)c(OC)c(OC)c1`, for which the IC50 is 2.7 µM in the series on HT-29 (setting [9]); 4.63 µM with SK-BR-3; 0.51 µM in the series with NCI-H292; 3 µM with NCI-H522; 2.87 µM in [2]; 0.9 µM in the series on MCF7. Besides, 17.2 µM corresponded to half-maximal inhibition in the series with IMR-90 (IC50). Moreover, the inhibition entry in the series filed under Bos taurus [3] is “Active”. Further, the inhibition result in the series filed under Bos taurus [4] is “Dose-dependent effect”; in the series filed under Bos taurus [5] it was 20%; in the series filed under Bos taurus [6] it was 56%. In addition, the result in the series listed under Bos taurus [7] and in the series filed under Bos taurus [8] was Active. `CC1=C(CC(=O)NCCN(C)C)c2cc(F)ccc2/C1=C\c1ccc(Br)cc1`: the half-inhibitory concentration (IC50) in the series on HT-29 (setting [9]) worked out at 20 µM. Still for that read-out and setting: the result for `COc1ccc2c(c1)c(CC(=O)Nc1ccc(I)cc1)c(C)n2C(=O)c1ccc(Cl)cc1` reads 52 µM. `COc1ccc2c(c1)c(CC(=O)NCCN1CCOCC1)c(C)n2C(=O)c1ccc(OC)c(OC)c1`: the 50% inhibitory concentration (IC50) entry in the series on HT-29 (ht-29) is recorded as “ND(Insoluble)”. Besides, the solubility entry in [1] was “Insoluble”. As for `CC1=C(CC(=O)NCCN2CCCC2)c2cc(F)ccc2/C1=C\c1ccc([S+](C)[O-])cc1` (stereo not drawn), the IC50 with HT-29 (setting [9]) turned out to be 52 µM. For `CCCCCCNC(=O)CC1=C(C)/C(=C/c2ccc([S+](C)[O-])cc2)c2ccc(F)cc21` (stereo not drawn), the half-maximal inhibitory concentration (IC50) in the series with HT-29 (setting [9]) stood at 53 µM. The same measure, in the same setting: the same measure for `COc1ccc2c(c1)c(CC(=O)NCCN(C)C)c(C)n2C(=O)c1ccc(OC)c(OC)c1`: 44 µM. Consider `COc1ccc2c(c1)c(CC(=O)Nc1ccc(Cl)cc1)c(C)n2C(=O)c1ccc(Cl)cc1`, for which the IC50 with HT-29 (setting [9]) is 68 µM. Turning to `CC1=C(CC(=O)NCCN(C)C)c2cc(F)ccc2/C1=C\c1ccc(Cl)cc1`, the IC50 with HT-29 (setting [9]) was 12.4 µM. On the same count and under the same terms, the result for `CCCCCCNC(=O)Cc1c(C)n(C(=O)c2ccc(Cl)cc2)c2ccc(OC)cc12` reads 1330 µM; that for `COc1ccc2c(c1)c(CC(=O)NCCN(C)C)c(C)n2C(=O)c1ccc2ccccc2c1`, 29 µM.

With `CC1=C(CC(=O)NCCC(C)C)c2cc(F)ccc2/C1=C\c1ccc([S+](C)[O-])cc1` (stereo not drawn), in the series with HT-29 (setting [9]), the 50% inhibitory concentration (IC50) was 1430 µM. Take `CC1=C(CC(=O)NCCN(C)C)c2cc(F)ccc2/C1=C\c1ccc([S+](C)[O-])cc1` (stereo not drawn): the concentration for half-maximal inhibition (IC50) with HT-29 (setting [9]) came out at 47 µM. Consider `COc1ccc2c(c1)c(CC(=O)NCCCCCNC(=O)Cc1c(C)n(C(=O)c3ccc(Cl)cc3)c3ccc(OC)cc13)c(C)n2C(=O)c1ccc(Cl)cc1`, for which the concentration for half-maximal inhibition (IC50) in the series with HT-29 (setting [9]) was 110 µM. Still for that read-out and setting: the same measure for `COc1cccc(NC(=O)Cc2c(C)n(C(=O)c3ccc(Cl)cc3)c3ccc(OC)cc23)c1`: 1190 µM. As to `COc1ccc2c(c1)c(CC(=O)NCCN(C)C)c(C)n2S(=O)(=O)c1ccccc1`, the IC50 in the series on HT-29 (setting [9]) stood at 7.7 µM; with SK-BR-3, 6.39 µM; with NCI-H292, 4.85 µM; in the series on NCI-H522, 14.1 µM; in series [2], 15.9 µM; with MCF7, 4.88 µM. It took 18.7 µM to reach half-maximal inhibition in the series with IMR-90 (IC50). Also, in the series listed under Bos taurus [3], the inhibition entry is “Active”. As for `CSc1ccc(/C=C2/C(C)=C(CC(=O)NCCN(C)C)c3cc(F)ccc32)cc1`, the concentration for half-maximal inhibition (IC50) in the series on HT-29 (setting [9]) was found to be 11.3 µM. On the same count and under the same terms, the result for `CC1=C(CC(=O)O)c2cc(F)ccc2/C1=C\c1ccc([S+](C)[O-])cc1` (stereo not drawn) [SULINDAC] reads 1730 µM; that for `COc1ccc2c(c1)c(CC(=O)O)c(C)n2C(=O)c1ccc(Cl)cc1` [INDOMETHACIN], 1050 µM. Regarding `COc1ccc2c(c1)c(CC(=O)NCCN1CCCCC1)c(C)n2C(=O)c1ccc(Cl)cc1`, the 50% inhibitory concentration (IC50) in the series with HT-29 (setting [9]) was 277 µM. In the case of `COc1ccc2c(c1)c(CC(=O)NCCN(C)C)c(C)n2C(=O)c1ccc(Cl)cc1`, the half-maximal inhibitory concentration (IC50) in the series with HT-29 (setting [9]) worked out at 170 µM.

With `CCCCCCCCNC(=O)CC1=C(C)/C(=C/c2ccc([S+](C)[O-])cc2)c2ccc(F)cc21` (stereo not drawn), the 50% inhibitory concentration (IC50) in the series on HT-29 (setting [9]) stood at 307 µM.

Consider `COc1ccc2c(c1)c(CC(=O)NCCN1CCOCC1)c(C)n2C(=O)c1ccc(Br)cc1`, for which the 50% inhibitory concentration (IC50) result with HT-29 (ht-29) is “ND(Insoluble)”. Also, the solubility result in series [1] is “Insoluble”. In the case of `COc1ccc(NC(=O)CC2=C(C)/C(=C/c3ccc([S+](C)[O-])cc3)c3ccc(F)cc32)cc1` (stereo not drawn), the IC50 in the series with HT-29 (setting [9]) is 2540 µM. Turning to `COc1ccc(/C=C2/C(C)=C(CC(=O)NCCN(C)C)c3cc(F)ccc32)cc1`, the IC50 with HT-29 (setting [9]) is 20 µM. Regarding `CC1=C(CC(=O)Nc2ccc(Cl)cc2)c2cc(F)ccc2/C1=C\c1ccc([S+](C)[O-])cc1` (stereo not drawn), the IC50 with HT-29 (setting [9]) amounted to 1700 µM. `COc1ccc2c(c1)c(CC(=O)NCCN(C)C)c(C)n2C(=O)c1ccc(Br)cc1`: the IC50 is 13.5 µM in the series with HT-29 (setting [9]); 4.81 µM in the series with SK-BR-3; 3.47 µM in the series on NCI-H292; 10.6 µM in the series on NCI-H522; 2.91 µM in series [2]; 9.53 µM with MCF7. Further, in the series on IMR-90, the half-inhibitory concentration (IC50) worked out at 41.7 µM. Moreover, the inhibition result in the series filed under Bos taurus [3] was “Active”.

Consider `COc1ccc2c(c1)c(CC(=O)NCCN1CCOCC1)c(C)n2C(=O)c1cc(OC)c(OC)c(OC)c1`, for which, in the series on HT-29 (setting [9]), the half-maximal inhibitory concentration (IC50) was determined as 611 µM. Same read-out and setting: the result for `CC1=C(CC(=O)Nc2ccc(C#N)cc2)c2cc(F)ccc2/C1=C\c1ccc([S+](C)[O-])cc1` (stereo not drawn) reads 2580 µM.
